ChEMBL document CHEMBL1125703, “Synthesis, hydrolysis rates, supercomputer modeling, and antibacterial activity of bicyclic tetrahydropyridazinones” (J Med Chem, 1991)

Key:
Format in all cases: ADME
Settings in all cases: buffer
[1] = Compound was evaluated for its hydrolysis at pH 9 expressed as pseudo first order rate constant (K) (micro = 0.5)
Outline: (§1)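 Alkaline hydrolysis, i.e. chemical reactivity of the lactam ring with hydroxide ion, followed by pH stat at the pH named in the line. Ionic strength (μ) was 0.5 and the temperature 35 °C. Pseudo-first-order rate constants and half-lives were obtained under these conditions. Some entries are single determinations.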

[2] = Compound was evaluated for its hydrolysis at pH 10 half-life period (T1/2); outline: as §1
[3] = Compound was evaluated for its hydrolysis at pH 10 expressed as pseudo first order rate constant (K) (micro = 0.5); outline: as §1
[4] = Compound was evaluated for its hydrolysis at pH 9 half life period (T1/2); outline: as §1
[5] = Compound was evaluated for its hydrolysis at pH 9 for half life period (T1/2); outline: as §1

Structure (SMILES)	k [1] [h⁻¹]	half-life [2] [min]	k [3] [h⁻¹]	half-life [4] [min]	half-life [5] [min]
CO/N=C(/C(=O)NC1CN2CC(C#N)=C(C(=O)O)N2C1=O)c1csc(N)n1 (stereo not given)	1.73			24	
CO/N=C(/C(=O)NC1CN2CC(C(=O)O)=C(C(=O)O)N2C1=O)c1csc(N)n1 (stereo not given)		128	0.324		
CC1(C)S[C@@H]2[C@H](NC(=O)COc3ccccc3)C(=O)N2[C@H]1C(=O)O [PENICILLIN V]			0.248		

Continued, values first:

k [1] [h⁻¹]	half-life [2] [min]	k [3] [h⁻¹]	half-life [4] [min]	half-life [5] [min]	Structure (SMILES)
0.0144	285	0.146	2880		CO/N=C(/C(=O)NC1CCN2CC(C(=O)[O-])=C(C(=O)[O-])N2C1=O)c1csc(N)n1.[Na+].[Na+] (stereo not given)
3.16				13.2	CO/N=C(/C(=O)NC1CCN2CC(C(C)=O)=C(C(=O)O)N2C1=O)c1csc(N)n1 (stereo not given)
0.724			57.6		CO/N=C(\C(=O)NC1CN2CC(C(C)=O)=C(C(=O)O)N2C1=O)c1csc(N)n1 (stereo not given)
1.75			24		CO/N=C(/C(=O)NC1CCN2CC(C#N)=C(C(=O)O)N2C1=O)c1csc(N)n1 (stereo not given)
